# How the values were obtained:
# healthy adults [1] = assay: Thorough QT/QTc crossover study, Holter ECG recordings; assay type: in vivo, human
# In short: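 Three-period crossover in healthy adults (QTcF >450 ms excluded), with 14-day washouts and six Williams-square sequences. Dosing was placebo, a 0.1 mg/kg IV bolus over 30 s, or oral moxifloxacin 400 mg at Hour 1. ECGs came from 24-h Holter recordings read blind, with baseline the mean of −1, −0.5 and −0.25 h values. QTcI/QTcF/QTcB time-matched ddQTc was analysed by linear mixed-effect models with one-sided 95% CI.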
# healthy adults [2] = assay: Treatment-emergent adverse events; assay type: in vivo, human; details: 0.1 mg/kg IV single dose
# [3] = in vitro and in vivo studies; ref data on file; cited from earlier work
Compound,"number of subjects with QTcF intervals >450 but ≤480 milliseconds (healthy adults [1]; healthy subjects, single dose)","percentage of subjects with QTcF intervals >450 but ≤480 milliseconds (healthy adults [1]; healthy subjects, single dose)","peak mean difference in dQTcI and dQTcF vs placebo (healthy adults [1]; moxifloxacin 400 mg oral, 2 hours after administration (Hours 3 and 4))","lower bound of ddQTcF vs placebo at prespecified timepoints (healthy adults [1]; moxifloxacin 400 mg oral, Hours 2, 3, 4 and 5)","lower bound of the one-sided 95% CI of ddQTcF vs placebo (healthy adults [1]; moxifloxacin 400 mg oral, Hours 3 to 10 (2–9 hours after moxifloxacin dosing))","effects on heart rate, PR interval, or QRS interval (healthy adults [1]; healthy subjects, 0.1 mg/kg IV single dose)","subjects with >30 milliseconds increase in QTcF (healthy adults [1]; healthy subjects, single dose)","slope of linear relationship between ddQTcF and plasma concentration (healthy adults [1]; linear mixed-effects model, P = 0.126, 90% CI (<−0.0005, 0.002), not statistically significant)",subjects with cardiac disorder TEAE (healthy adults [2]),severity of TEAEs (healthy adults [2]; healthy subjects),metabolism [3]
COc1c(N2C[C@@H]3CCCN[C@@H]3C2)c(F)cc2c(=O)c(C(=O)O)cn(C3CC3)c12 [moxifloxacin],five,8.3%,around 12 milliseconds,above 5 milliseconds,> 5 milliseconds,,,,,,
peginesatide,0 subjects,,,,,no peginesatide-related effects,no subject,0.001,No subject,mild or moderate,negligible metabolism

# Reference: PMC4489320 (Clinical Pharmacology in Drug Development, 2014)
